From ChEMBL document CHEMBL1132412, “Antagonists of the platelet P2T receptor: a novel approach to antithrombotic therapy” (J Med Chem, 1999)
One block for each molecule: values may come before it.

What was measured:
[1] = species on record: Rattus norvegicus; assay: Recovery of ADP-induced platelet aggregation 20 minutes post dose. mean of four determinations and spread of results; type: functional
Summary of the method: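 Anesthetized rat; ADP-induced platelet aggregation measured 20 min after dosing to gauge recovery of aggregation (functional kinetics). Mean of four determinations, with spread of results.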

[2] = Platelet P2T receptor antagonist activity in human platelet assay; type: functional
Summary of the method: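 Human washed platelets in modified Tyrode buffer, stimulated to aggregate with ADP; aggregation followed turbidimetrically. Inhibition measured across a concentration range, pIC50 calculated from the concentration-response. Mean of four determinations (nine for one compound).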

Structure (SMILES): O=P(O)(OC[C@H]1O[C@@H](n2cnc3c(NCC(F)(F)F)nc(SCCC(F)(F)F)nc32)[C@H](O)[C@@H]1O)OP(=O)(O)C(Cl)(Cl)P(=O)(O)O
Recovery of ADP-induced platelet aggregation [1]: 6% | Log IC50 [2]: -9.14

Structure (SMILES): CCCSc1nc(NCCSC)c2ncn([C@@H]3O[C@H](COP(=O)(O)OP(=O)(O)C(Cl)(Cl)P(=O)(O)O)[C@@H](O)[C@H]3O)c2n1
Recovery of ADP-induced platelet aggregation [1]: 33% | Log IC50 [2]: -9.42

Structure (SMILES): CSCCNc1nc(SCCC(F)(F)F)nc2c1ncn2[C@@H]1O[C@H](COP(=O)(O)OP(=O)(O)C(Cl)(Cl)P(=O)(O)O)[C@@H](O)[C@H]1O [CANGRELOR]
Recovery of ADP-induced platelet aggregation [1]: 79% | Log IC50 [2]: -9.35

Structure (SMILES): CCCSc1nc(NCCOC)c2ncn([C@@H]3O[C@H](COP(=O)(O)OP(=O)(O)C(Cl)(Cl)P(=O)(O)O)[C@@H](O)[C@H]3O)c2n1
Recovery of ADP-induced platelet aggregation [1]: 48% | Log IC50 [2]: -7.81

Structure (SMILES): CCCSc1nc(NCC(F)(F)F)c2ncn([C@@H]3O[C@H](COP(=O)(O)OP(=O)(O)C(Cl)(Cl)P(=O)(O)O)[C@@H](O)[C@H]3O)c2n1
Recovery of ADP-induced platelet aggregation [1]: 10% | Log IC50 [2]: -9.48

Structure (SMILES): COCCNc1nc(SCCC(F)(F)F)nc2c1ncn2[C@@H]1O[C@H](COP(=O)(O)OP(=O)(O)C(Cl)(Cl)P(=O)(O)O)[C@@H](O)[C@H]1O
Recovery of ADP-induced platelet aggregation [1]: 64% | Log IC50 [2]: -8.02

More lines, main results first:

Log IC50 [2]: -8.16
Structure (SMILES): CCCSc1nc(N)c2ncn([C@@H]3O[C@H](COP(=O)(O)OP(=O)(O)C(F)(F)P(=O)(O)O)[C@@H](O)[C@H]3O)c2n1

Log IC50 [2]: -3.5
Structure (SMILES): Nc1ncnc2c1ncn2[C@@H]1O[C@H](COP(=O)(O)OP(=O)(O)C(Cl)(Cl)P(=O)(O)O)[C@@H](O)[C@H]1O

Log IC50 [2]: -8.6
Structure (SMILES): CCCSc1nc(N)c2ncn([C@@H]3O[C@H](COP(=O)(O)OP(=O)(O)C(Cl)(Cl)P(=O)(O)O)[C@@H](O)[C@H]3O)c2n1
Recovery of ADP-induced platelet aggregation [1]: 93%

Log IC50 [2]: -8.87
Structure (SMILES): Nc1nc(SCCC(F)(F)F)nc2c1ncn2[C@@H]1O[C@H](COP(=O)(O)OP(=O)(O)C(Cl)(Cl)P(=O)(O)O)[C@@H](O)[C@H]1O

Log IC50 [2]: -3.5
Structure (SMILES): Nc1ncnc2c1ncn2[C@@H]1O[C@H](COP(=O)(O)OP(=O)(O)C(F)(F)P(=O)(O)O)[C@@H](O)[C@H]1O

Log IC50 [2]: -6.53
Structure (SMILES): CCSc1nc(N)c2ncn([C@@H]3O[C@H](COP(=O)(O)OP(=O)(O)C(Cl)(Cl)P(=O)(O)O)[C@@H](O)[C@H]3O)c2n1
